In ChEMBL document CHEMBL5038600, “Discovery of M-1121 as an Orally Active Covalent Inhibitor of Menin-MLL Interaction Capable of Achieving Complete and Long-Lasting Tumor Regression” (J Med Chem, 2021) one finds IC50, Activity and concentration data, which are given here for ten compounds.

One data set concerns MOLM-13. The data set can be described thus: Anti-proliferative activity against human MOLM-13 cells harboring MLL/AF9 fusion protein assessed as cell growth inhibition measured after 4 days by Cell Titre Glo Luminescent Cell viability assay. To be noted: MOLM-13, 96 h. The format is functional, cell-based.
A further data set deals with T1, Menin (Homo sapiens, UniProt O00255).
T1 sequence (O00255 whole entry): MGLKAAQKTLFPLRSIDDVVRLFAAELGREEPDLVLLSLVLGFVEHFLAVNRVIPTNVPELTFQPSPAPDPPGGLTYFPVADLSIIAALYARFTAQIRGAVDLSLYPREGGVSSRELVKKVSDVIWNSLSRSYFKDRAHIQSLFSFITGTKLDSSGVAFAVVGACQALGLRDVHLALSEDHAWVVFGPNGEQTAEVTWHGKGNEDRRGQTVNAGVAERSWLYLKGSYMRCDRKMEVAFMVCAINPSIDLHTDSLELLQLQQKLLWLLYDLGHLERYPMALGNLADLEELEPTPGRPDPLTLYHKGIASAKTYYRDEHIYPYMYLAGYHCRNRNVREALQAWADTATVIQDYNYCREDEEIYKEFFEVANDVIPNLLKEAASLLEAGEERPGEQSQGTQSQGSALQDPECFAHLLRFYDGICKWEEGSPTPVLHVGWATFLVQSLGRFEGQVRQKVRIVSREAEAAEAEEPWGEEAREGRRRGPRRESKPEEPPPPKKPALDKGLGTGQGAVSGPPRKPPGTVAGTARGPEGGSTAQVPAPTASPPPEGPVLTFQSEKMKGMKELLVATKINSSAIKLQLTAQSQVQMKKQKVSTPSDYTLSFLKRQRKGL
The data set can be described thus: Binding affinity to menin (unknown origin) incubated for 1 hr by fluorescence polarization-based competitive binding assay. On the technique in general: Fluorescence polarisation rises when a labelled molecule tumbles more slowly, as on binding a larger partner.

A further data set deals with MV4-11. The data set is described as follows: Anti-proliferative activity against human MV4-11 cells harboring MLL/AF4 fusion protein assessed as cell growth inhibition measured after 4 days by Cell Titre Glo Luminescent Cell viability assay. The format is functional, cell-based. To be noted: MV4-11, 96 h.
Data set [1] addresses T2, Menin (Homo sapiens) (UniProt O00255).
T2 sequence (whole entry): T1 sequence (O00255 whole entry)
The data set is described as follows: Binding affinity to recombinant human menin protein assessed as covalent complex formation incubated for 10 mins by LC/MS analysis. Details: concentration or dose not given beside the values.

For data set [2], the target named is T2, Menin (Homo sapiens). The data set can be described thus: Binding affinity to recombinant human menin protein assessed as covalent complex formation incubated for 1 hrs by LC/MS analysis. Details: concentration or dose not given beside the values. Summed up:
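Menin (25 mg/mL in 25 mM Tris pH 8.0, 150 mM NaCl, 5 mM DTT) incubated with compound at a 1:1.2 protein:compound molar ratio for 1 h or overnight at 4 °C. Diluted to 1 mg/mL, then reverse-phase C4 LC with a 5–100% MeCN/0.2% formic acid gradient and Q-TOF mass spectrometry to detect the covalent adduct.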

In data set [3] the target is T2, Menin (Homo sapiens). The data set can be described thus: Binding affinity to recombinant human menin protein assessed as covalent complex formation incubated for 30 mins by LC/MS analysis. Details: concentration or dose not given beside the values.
Data set [4] concerns the target T2, Menin (Homo sapiens). The data set is described as follows: Binding affinity to recombinant human menin protein assessed as covalent complex formation measured after overnight incubation by LC/MS analysis. Details: concentration or dose not given beside the values.
Data set [5] can be described thus: Plasma concentration in mouse at 25 mg/kg, po measured after 6 hrs. The format is ADME, organism-based. Summed up:
(§1)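 Mice given a single oral dose of 25 mg/kg; plasma concentrations sampled at 1, 3 and 6 h post-dose.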

Data set [6] in a line: Plasma concentration in mouse at 25 mg/kg, po measured after 3 hrs. The format is ADME, organism-based. Summed up:
as §1

Data set [7] can be described thus: Plasma concentration in mouse at 25 mg/kg, po measured after 1 hr. The format is ADME, organism-based. An outline of the steps: as §1

Regarding `COC(=O)N[C@H]1CCC[C@@H]1[C@](CN1CCC1)(c1cccc(F)c1)C1CCN(CC2(OC)CN(c3ccc(S(=O)(=O)C4CN(C(=O)/C=C/CN(C)C)C4)cc3)C2)CC1`, the 50% inhibitory concentration (IC50) with MOLM-13 stood at 49.7 nM; at Menin, 2.7 nM; in the data set on MV4-11, 2.3 nM. The Activity came to 36.9% at Menin (Homo sapiens) [1], 85.4% at Menin (Homo sapiens) [2], 83.4% on Menin (Homo sapiens) [3] and 90.9% on Menin (Homo sapiens) [4].
With `COC(=O)N[C@H]1CCC[C@@H]1[C@](CN)(c1cccc(F)c1)C1CCN(CC2CN(c3ccc(S(=O)(=O)C4CC4)cc3)C2)CC1`, the IC50 came to 553 nM in the data set on MOLM-13 and 192 nM in the data set with MV4-11.
Regarding `C=CC(=O)N1CCC(S(=O)(=O)c2ccc(N3CC(CN4CCC([C@@](CN5CCC5)(c5cccc(F)c5)[C@H]5CCC[C@@H]5NC(=O)OC)CC4)(OC)C3)cc2)CC1`, the IC50 in the data set with MOLM-13 is 594 nM; at Menin it was 3.8 nM; in the data set with MV4-11, 156 nM. For the same compound, the Activity on Menin (Homo sapiens) [1] turned out to be 0%; at Menin (Homo sapiens) [2], 0%; at Menin (Homo sapiens) [3], 0%; on Menin (Homo sapiens) [4], 27%.
In the case of `C=CC(=O)N1CCC[C@@H](S(=O)(=O)c2ccc(N3CC(CN4CCC([C@@](CN5CCC5)(c5cccc(F)c5)[C@H]5CCC[C@@H]5NC(=O)OC)CC4)(OC)C3)cc2)C1`, the results for the IC50 in the data set on MOLM-13, at Menin and in the data set on MV4-11 were 188 nM, 3.7 nM and 74 nM, respectively. Further, the Activity was determined as 9.8% on Menin (Homo sapiens) [1], 40.5% on Menin (Homo sapiens) [2], 22.6% on Menin (Homo sapiens) [3] and 90% on Menin (Homo sapiens) [4].
Regarding `C=CC(=O)N1CC(S(=O)(=O)c2ccc(N3CC(CN4CCC([C@@](CN5CCC5)(c5cccc(F)c5)[C@H]5CCC[C@@H]5NC(=O)OC)CC4)(OC)C3)cc2)C1`, the IC50 in the data set with MOLM-13 is 402 nM; with MV4-11 it was 112 nM. In addition, the Activity at Menin (Homo sapiens) [1] was found to be 24.1%; on Menin (Homo sapiens) [2], 59.4%; on Menin (Homo sapiens) [3], 40.9%; on Menin (Homo sapiens) [4], 81.5%.
`C=CC(=O)N1C[C@H]2C[C@@H]1CN2S(=O)(=O)c1ccc(N2CC(CN3CCC([C@@](CN4CCC4)(c4cccc(F)c4)[C@H]4CCC[C@@H]4NC(=O)OC)CC3)(OC)C2)cc1`: the IC50 in the data set with MOLM-13 came to 504 nM; in the data set with MV4-11, 436 nM. In addition, the Activity at Menin (Homo sapiens) [1] was determined as 0%; at Menin (Homo sapiens) [2] it was 0%; at Menin (Homo sapiens) [3], 0%; on Menin (Homo sapiens) [4], 45.1%.
For the compound `COC(=O)N[C@H]1CCC[C@@H]1[C@](CN1CCC1)(c1cccc(F)c1)C1CCN(CC2(C(=O)OC)CN(c3ccc(S(=O)(=O)C4CC4)cc3)C2)CC1`, the IC50 in the data set on MOLM-13 was > 10000 nM; in the data set with MV4-11 it was > 1000 nM.
In [5], `COC(=O)N[C@H]1CCC[C@@H]1[C@](CN1CCC1)(c1cccc(F)c1)C1CCN(CC2(OC)CN(c3ccc(S(=O)(=O)C4CC4)cc3)C2)CC1` returned a concentration at 6 h of 2200 ng/mL. Also, in data set [6], the concentration at 3 h was 5750 ng/mL. The concentration at 1 h in [7] was found to be 8260 ng/mL.
As to `C=CC(=O)N1CCC[C@H](S(=O)(=O)c2ccc(N3CC(CN4CCC([C@@](CN5CCC5)(c5cccc(F)c5)[C@H]5CCC[C@@H]5NC(=O)OC)CC4)(OC)C3)cc2)C1`, the IC50 was determined as 196 nM in the data set with MOLM-13, 3 nM at Menin and 77 nM in the data set with MV4-11. For the same compound, the Activity on Menin (Homo sapiens) [1] was 8.8%; at Menin (Homo sapiens) [2], 37.4%; at Menin (Homo sapiens) [3], 27.9%; on Menin (Homo sapiens) [4] it was 93.1%.
`COC(=O)N[C@H]1CCC[C@@H]1[C@](CN1CCC1)(c1cccc(F)c1)C1CCN(CC2CN(c3ccc(S(=O)(=O)C4CC4)cc3)C2)CC1`: the concentration at 6 h in [5] was found to be 928 ng/mL. In data set [6], the concentration at 3 h turned out to be 735 ng/mL. In data set [7], this compound had a concentration at 1 h of 624 ng/mL.

As usually defined, the IC50 is the point on the concentration scale where inhibition reaches its midpoint.
